Experiments:
[1] = molecular target: Acetylcholine receptor (Torpedo californica) (UniProt P02710+P02712+P02718+P02714); conditions: Tetronarce californica; Electric organ
[2] = molecular target: Muscarinic acetylcholine receptor M3 (Cavia porcellus) (UniProt Q8VH26); experiment: Antagonist affinity at muscarinic acetylcholine receptor (mAChR) of guinea pig longitudinal ileum (M3); type: functional, tissue-based
Method in brief: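 Guinea pig ileum (either sex, 200-400 g) in a 15 mL organ bath of physiological salt solution, gassed 5% CO2/95% O2, pH 7.4. Arecaidine propargyl ester curves (0.01-0.5 µM) were run at 30 min intervals, with the first discarded and the second taken as control. A repeat curve followed 60 min antagonist. pK came from graphical EC50 dose ratios by the Furchgott equation.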

[3] = test system: Muscarinic acetylcholine receptor M2 (Cavia porcellus); experiment: Antagonist affinity at muscarinic acetylcholine receptor (mAChR) of guinea pig left atrium (M2); conditions: Cardiac atrium
[4] = Antagonism of carbachol action on nAChR of isolated frog rectus abdominus.; type: functional, tissue-based, Rectus abdominis muscle

Muscarinic acetylcholine receptor M3 (Cavia porcellus), sequence (Q8VH26 1-587): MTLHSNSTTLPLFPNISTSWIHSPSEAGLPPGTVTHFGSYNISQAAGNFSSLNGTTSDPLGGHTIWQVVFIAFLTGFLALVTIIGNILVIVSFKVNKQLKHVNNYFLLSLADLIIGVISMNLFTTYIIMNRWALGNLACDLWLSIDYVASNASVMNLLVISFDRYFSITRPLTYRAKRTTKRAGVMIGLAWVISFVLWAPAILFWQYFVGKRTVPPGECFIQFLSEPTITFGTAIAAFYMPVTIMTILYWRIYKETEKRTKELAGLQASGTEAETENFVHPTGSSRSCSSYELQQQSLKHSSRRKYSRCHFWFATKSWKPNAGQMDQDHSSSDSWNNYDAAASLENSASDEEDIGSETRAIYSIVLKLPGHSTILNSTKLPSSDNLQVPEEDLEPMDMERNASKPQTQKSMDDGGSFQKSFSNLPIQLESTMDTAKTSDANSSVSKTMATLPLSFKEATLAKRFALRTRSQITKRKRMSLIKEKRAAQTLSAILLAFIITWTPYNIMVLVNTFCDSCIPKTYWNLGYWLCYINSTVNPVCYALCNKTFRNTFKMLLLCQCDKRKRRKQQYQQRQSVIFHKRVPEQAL

Row | SMILES | pKapp [1] | pKB [2] | pKB [3] | Log IC50 [4]
1 | COc1ccccc1CNCCCCCCNCc1ccc(-c2ccc(-c3ccc(CNCCCCCCNCc4ccccc4OC)cc3)cc2)cc1 | 6.35 | < 5 | < 5 | -6.3
2 | c1ccc(C(CNCCCCCCNCCCCCCCCNCCCCCCNCC(c2ccccc2)c2ccccc2)c2ccccc2)cc1 | – | 5.4 | 5.98 | -6.31
3 | CCCC(=O)N[C@H](Cc1ccc(O)cc1)C(=O)NCCCNCCCCCCNCCCCCCCCCCCCNCCCCCCNCc1ccccc1OC | 5.89 | – | – | -6.27
4 | COc1ccccc1CNCCCCCCNCCCCCCNCCCCCCNCCCCCCNCc1ccccc1OC | – | 5.3 | 6.98 | -6.68
5 | [N-]=[N+]=Nc1ccc(C(=O)NCCCNCCCCCCNCCCCCCCCNCCCCCCNCCCNC(=O)c2ccc(N=[N+]=[N-])cc2O)c(O)c1 | 5.86 | – | – | -5.8
6 | [N-]=[N+]=Nc1ccc(C(=O)NCCCNCCCCCCNCCCCCCCCCCCCNCCCCCCNCCCNC(=O)c2ccc(N=[N+]=[N-])cc2O)c(O)c1 | 5.72 | – | – | -6.17
7 | CCCC(=O)N[C@H](Cc1ccc(O)cc1)C(=O)NCCCNCCCCCCNCCCCCCCCCCCCNCCCCCCN | 5.28 | – | – | -6.3
8 | COc1ccc2cc(C(=O)NCCCNCCCCCCNCCCCCCCCNCCCCCCNCc3cc(I)ccc3OC)c(=O)oc2c1 | 6.8 | 5.68 | – | -7.11
9 | CCCC(=O)N[C@H](Cc1ccc(O)cc1)C(=O)NCCCNCCCCCCNCCCCCCNCCCCCCNCc1ccccc1OC | 6.12 | 5.08 | 5.87 | -5.48
10 | COc1ccccc1CNCCCNCCCCCCNCCCCCCCCNCCCCCCNCCCNCc1ccccc1OC | 6.66 | < 6 | < 6 | -6.44
11 | COc1ccccc1CNCCCNCCCCCCNCCCCCCNCCCCCCNCCCNCc1ccccc1OC | 6.4 | < 5 | 6.15 | -6.42
12 | COc1ccccc1CNCCCCCCOCCCCCCCCOCCCCCCNCc1ccccc1OC | – | < 5 | < 5 | -5.14
13 | COc1ccccc1CCNCCCCCCNCCCCCCCCNCCCCCCNCCc1ccccc1OC | – | 5.32 | 6.64 | -5.36
14 | COc1ccc2cc(C(=O)NCCCNCCCCCCNCCCCCCCCNCCCCCCNCc3ccccc3OC)c(=O)oc2c1 | 6.41 | 6.19 | – | -6.21
15 | CCCC(=O)N[C@H](Cc1ccc(O)cc1)C(=O)NCCCNCCCCCCNCCCCCCNCCCCCCN | 4.63 | 5.16 | < 5 | -5.62
16 | CCCC(=O)NC(Cc1ccc(O)cc1)C(=O)NCCCNCCCCNCCCN (stereo unspecified) | 3.94 | < 5 | – | -4.62
17 | COc1ccccc1CN(C)CCCCCCN(C)CCCCCCCCN(C)CCCCCCN(C)Cc1ccccc1OC | – | < 5 | 6.79 | -5.88
18 | COc1ccccc1CNCCCCCCNCCCCCCCCCCCCNCCCCCCNCc1ccccc1OC | 5.66 | 5.98 | 7.35 | -7.02
19 | COc1ccccc1CNCCCCCCNCCCCCCCCNCCCCCCNCc1ccccc1OC [METHOCTRAMINE] | 6.21 | 6.14 | – | -5.93
20 | COc1ccccc1CNCCCNCCCCCCNCCCCCCCCCCCCNCCCCCCNCCCNCc1ccccc1OC | 7.04 | < 5 | 6.5 | -6.66
21 | [N-]=[N+]=Nc1ccc(C(=O)NCCCNCCCCCCNCCCCCCCCNCCCCCCN)c(O)c1 | 5.46 | 7.35 | 7.01 | -6.39
22 | COc1ccccc1CNCc1ccc(CNCCCCCCCCCCCCNCc2ccc(CNCc3ccccc3OC)cc2)cc1 | 6.19 | < 5 | < 5 | -6.43

Source: ChEMBL document CHEMBL1135934, “Structure-activity relationships of methoctramine-related polyamines as muscular nicotinic receptor noncompetitive antagonists. 2. Role of polymethylene chain lengths separating amine functions and of substituents on the terminal nitrogen atoms” (J Med Chem, 2002)
